According to article PMC2659725 (Archives of biochemistry and biophysics, 2009):
Entries after “also recorded” stand apart in the source; their conditions may differ. Like-named read-outs stand apart in the source and are kept apart here.

Key:
tubulin [1] = molecular target: tubulin (Bos taurus, UniProt P81947+Q6B856); assay type: biochemical, bovine; conditions: for Effect on paclitaxel-induced tubulin assembly: 30 μM tubulin, 30 μM paclitaxel
[2] = system: subtilisin-treated tubulin; experiment: Paclitaxel-induced assembly of subtilisin-treated tubulin; assay type: biochemical, bovine; conditions: same tubulin concentration (10 μM)
microtubules = microtubules (Bos taurus, UniProt P81947+Q6B856); experiment: Lengths of paclitaxel-induced microtubules by electron microscopy; assay type: biochemical, bovine; conditions: for Mean microtubule length ± SD, Average / Mean microtubule length ± SD, Experiment I / Mean microtubule length ± SD, Experiment II: paclitaxel-induced microtubules
Sequence of microtubules (P81947 whole entry): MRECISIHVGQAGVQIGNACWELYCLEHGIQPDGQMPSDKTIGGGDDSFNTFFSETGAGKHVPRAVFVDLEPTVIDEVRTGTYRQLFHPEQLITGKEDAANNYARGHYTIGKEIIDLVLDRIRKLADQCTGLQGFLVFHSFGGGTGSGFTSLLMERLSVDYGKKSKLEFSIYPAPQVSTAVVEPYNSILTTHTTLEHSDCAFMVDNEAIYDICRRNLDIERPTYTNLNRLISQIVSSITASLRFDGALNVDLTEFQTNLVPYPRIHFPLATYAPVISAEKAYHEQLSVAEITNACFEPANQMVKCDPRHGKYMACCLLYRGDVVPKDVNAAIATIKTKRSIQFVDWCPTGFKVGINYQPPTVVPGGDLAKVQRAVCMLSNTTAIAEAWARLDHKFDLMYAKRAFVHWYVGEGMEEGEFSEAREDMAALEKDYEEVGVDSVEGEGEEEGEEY
Sequence of microtubules (Q6B856 whole entry): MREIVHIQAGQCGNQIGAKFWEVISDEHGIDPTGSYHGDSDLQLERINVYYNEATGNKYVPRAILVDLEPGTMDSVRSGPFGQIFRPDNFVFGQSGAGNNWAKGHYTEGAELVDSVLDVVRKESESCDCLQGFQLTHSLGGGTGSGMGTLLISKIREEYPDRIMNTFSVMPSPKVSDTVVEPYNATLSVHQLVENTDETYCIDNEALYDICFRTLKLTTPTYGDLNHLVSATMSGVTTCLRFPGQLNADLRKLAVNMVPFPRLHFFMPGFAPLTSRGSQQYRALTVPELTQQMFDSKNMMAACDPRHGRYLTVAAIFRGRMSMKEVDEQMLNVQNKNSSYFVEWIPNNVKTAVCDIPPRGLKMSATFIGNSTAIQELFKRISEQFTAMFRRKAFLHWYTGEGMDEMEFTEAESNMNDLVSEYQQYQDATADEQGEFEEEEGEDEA
In short: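 Paclitaxel-induced polymers were formed with GDP at the stated levels and monitored turbidimetrically. Samples were placed on carbon-coated formvar copper grids and stained with 1% uranyl acetate. Lengths were measured from EM negatives.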

[3] = system: taxoid site of microtubules; experiment: Displacement of a fluorescent taxoid analog from microtubules; assay type: binding; conditions: fluorescence anisotropy; personal communication, Dr. Fernando Díaz
tubulin E-site = conditions: read-out: Kd for GDP binding to the E-site; cited from earlier work
tubulin with MAPs = tubulin with MAPs (Bos taurus, UniProt P81947+Q6B856); experiment: Paclitaxel-induced tubulin assembly with heat-treated MAPs; assay type: biochemical, bovine
Sequence of tubulin with MAPs (P81947 whole entry): as the sequence (P81947 whole entry) above
Sequence of tubulin with MAPs (Q6B856 whole entry): as the sequence (Q6B856 whole entry) above

tubulin [4] = experiment: Critical concentration of tubulin for paclitaxel-induced assembly; assay type: biochemical, bovine; conditions: 10 μM paclitaxel
In short: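 Bovine brain tubulin, MAP-free, carrying E-site GDP and N-site GTP, with no exogenous GTP or Mg2+. Assay buffer 0.1 M Mes (pH 6.9) with 10 μM paclitaxel, plus heat-treated MAPs or MAPs with GTP where indicated. Components mixed at 0 °C, held 2 min, jumped to 30 °C and followed about 30 min. Turbidity read at 350 nm.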

tubulin [5] = conditions: paclitaxel, 37 °C, cited from earlier work

Sequence of tubulin (Bos taurus, UniProt P81947+Q6B856) (P81947 whole entry): as the sequence (P81947 whole entry) above
Sequence of tubulin (Bos taurus, UniProt P81947+Q6B856) (Q6B856 whole entry): as the sequence (Q6B856 whole entry) above

Nc1ncnc2c1ncn2[C@@H]1O[C@H](COP(=O)(O)OP(=O)(O)O)[C@@H](O)[C@H]1O [ADP]
Effect on paclitaxel-induced tubulin assembly (tubulin [1]; no exogenous GTP): had any inhibitory effect, nor did

Nc1ncnc2c1ncn2[C@@H]1O[C@H](COP(=O)(O)OP(=O)(O)OP(=O)(O)O)[C@@H](O)[C@H]1O [ATP]
Effect on paclitaxel-induced tubulin assembly (tubulin [1]; no exogenous GTP): weak inhibitory effect; also recorded: extensive inhibition; also recorded: inhibited

Nc1ccn([C@@H]2O[C@H](COP(=O)(O)OP(=O)(O)O)[C@@H](O)[C@H]2O)c(=O)n1 [CDP]
Effect on paclitaxel-induced tubulin assembly (tubulin [1]; no exogenous GTP): had any inhibitory effect, nor did

Nc1ccn([C@@H]2O[C@H](COP(=O)(O)OP(=O)(O)OP(=O)(O)O)[C@@H](O)[C@H]2O)c(=O)n1 [CTP]
Effect on paclitaxel-induced tubulin assembly (tubulin [1]; no exogenous GTP): Still weaker effects

Nc1nc2c(ncn2[C@@H]2O[C@H](COP(=O)(O)OP(=O)(O)O)[C@@H](O)[C@H]2O)c(=O)[nH]1 [GDP]
Effect on paclitaxel-induced tubulin assembly (tubulin [1]; 5 μM GDP): significant inhibitory effect
Effect on paclitaxel-induced tubulin assembly (tubulin [1]; 100 μM GDP): almost totally eliminated
Increase of the IC50 when 2 mM MgCl2 was added (tubulin [1]; 57 vs 15 μM): ~4 fold
IC50 with subtilisin-treated tubulin lower than value obtained with MAPs [2]: about 40%
Mean microtubule length ± SD, Average (microtubules; 5 μM GDP): 2.8 ± 2.1 μm
Mean microtubule length ± SD, Experiment I (microtubules; 5 μM GDP): 3.7 ± 2.2 μm
Mean microtubule length ± SD, Experiment II (microtubules; 5 μM GDP): 2.1 ± 1.5 μm
Mean microtubule length ± SD, Average (microtubules; 10 μM GDP): 2.8 ± 2.1 μm
Mean microtubule length ± SD, Experiment I (microtubules; 10 μM GDP): 3.5 ± 2.3 μm
Mean microtubule length ± SD, Experiment II (microtubules; 10 μM GDP): 2.2 ± 1.6 μm
Mean microtubule length ± SD, Average (microtubules; 50 μM GDP): 2.7 ± 2.4 μm
Mean microtubule length ± SD, Experiment I (microtubules; 50 μM GDP): 4.5 ± 3.2 μm
Mean microtubule length ± SD, Experiment II (microtubules; 50 μM GDP): 2.0 ± 1.5 μm
Change in average microtubule length (microtubules; whatever the GDP concentration (5-50 μM)): essentially no change
Displacement of fluorescent taxoid analog from microtubules [3]: unable to displace the fluorescent taxoid
Kd (tubulin E-site): 0.02 to 0.06 µM

Nc1nc2c(ncn2[C@@H]2O[C@H](COP(=O)(O)OP(=O)(O)OP(=O)(O)O)[C@@H](O)[C@H]2O)c(=O)[nH]1 [GTP]
Effect on paclitaxel-induced tubulin assembly (tubulin [1]; no exogenous GTP): enhancing assembly

O=c1[nH]cnc2c1ncn2[C@@H]1O[C@H](COP(=O)(O)OP(=O)(O)O)[C@@H](O)[C@H]1O [IDP]
Effect on paclitaxel-induced tubulin assembly (tubulin [1]; no exogenous GTP): had any inhibitory effect, nor did

O=c1[nH]cnc2c1ncn2[C@@H]1O[C@H](COP(=O)(O)OP(=O)(O)OP(=O)(O)O)[C@@H](O)[C@H]1O [ITP]
Effect on paclitaxel-induced tubulin assembly (tubulin [1]; no exogenous GTP): stimulatory

O=c1ccn([C@@H]2O[C@H](COP(=O)(O)OP(=O)(O)O)[C@@H](O)[C@H]2O)c(=O)[nH]1 [UDP]
Effect on paclitaxel-induced tubulin assembly (tubulin [1]; no exogenous GTP): had any inhibitory effect, nor did

O=c1ccn([C@@H]2O[C@H](COP(=O)(O)OP(=O)(O)OP(=O)(O)O)[C@@H](O)[C@H]2O)c(=O)[nH]1 [UTP]
Effect on paclitaxel-induced tubulin assembly (tubulin [1]; no exogenous GTP): stimulatory

O=c1[nH]c(=O)c2ncn([C@@H]3O[C@H](COP(=O)(O)OP(=O)(O)OP(=O)(O)O)[C@@H](O)[C@H]3O)c2[nH]1 [XTP]
Effect on paclitaxel-induced tubulin assembly (tubulin [1]; no exogenous GTP): stimulatory

COc1cc2cc(c1Cl)N(C)C(=O)C[C@H](OC(=O)[C@H](C)N(C)C(C)=O)[C@]1(C)O[C@H]1[C@H](C)[C@@H]1C[C@@](O)(NC(=O)O1)[C@H](OC)/C=C/C=C(\C)C2 [maytansine]
IC50 (tubulin [1]): < 5 µM
IC50 (tubulin with MAPs): < 5 µM

CC(=O)O[C@H]1C(=O)[C@@]2(C)[C@H]([C@H](OC(=O)c3ccccc3)[C@]3(O)C[C@H](OC(=O)[C@H](O)[C@@H](NC(=O)c4ccccc4)c4ccccc4)C(C)=C1C3(C)C)[C@]1(OC(C)=O)CO[C@@H]1C[C@@H]2O [paclitaxel, Paclitaxel]
Extent of tubulin assembly (tubulin [1]; tubulin and paclitaxel both at 10 μM, no GTP, no MAPs): negligible assembly
Reduction in critical concentration by subtilisin treatment (tubulin [4]; 15 μM to 1.6 μM): ~10 fold
Critical concentration of tubulin (tubulin [4]; 30 °C, MAPs alone added): about 3.5 μM
Critical concentration of tubulin (tubulin [4]; both MAPs and GTP added): less than 1 μM
Critical concentration of subtilisin-treated tubulin (tubulin [4]; subtilisin-treated tubulin): 1.6 µM
Critical concentration of tubulin (tubulin [5]; no GTP, no MAPs, obtained previously): 22 to 28 µM
Critical concentration of tubulin (tubulin [5]; with MAPs, different protein preparations): 2 to 5 µM

COc1cc([C@@H]2c3cc4c(cc3[C@H](O)[C@H]3COC(=O)[C@H]23)OCO4)cc(OC)c1OC [podophyllotoxin, Podophyllotoxin]
IC50 (tubulin with MAPs): < 5 µM
